Experimental data taken from ChEMBL document CHEMBL3856275, “Discovery of Second Generation Reversible Covalent DPP1 Inhibitors Leading to an Oxazepane Amidoacetonitrile Based Clinical Candidate (AZD7986)” (J Med Chem, 2016).
Converted amounts (≈) assume the structure as drawn.

Legend:
[1] = Protein binding in human plasma at 10 uM after 6 hrs by LC-MS/MS method; format: ADME, cell-free; settings: read-out: PPB (converted)
[2] = Intrinsic clearance in rat hepatocytes assessed per 10^6 cells at 1 uM after 10 to 90 mins by LC-MS/MS method; format: ADME, cell-based, Hepatocyte
[3] = Protein binding in rat plasma at 10 uM after 6 hrs by LC-MS/MS method; format: ADME, cell-free; settings: read-out: PPB (converted)
[4] = Apparent permeability across apical to basolateral side in human Caco2 cells at 10 uM after 1 hr by LC-MS method; settings: Caco-2
[5] = Apparent permeability across basolateral to apical side in human Caco2 cells at 10 uM after 1 hr by LC-MS method; settings: Caco-2
[6] = Intrinsic clearance in human hepatocytes assessed per 10^6 cells at 1 uM after 10 to 90 mins by LC-MS/MS method; format: ADME, cell-based, Hepatocyte
[7] = Intrinsic clearance in dog hepatocytes assessed per 10^6 cells at 1 uM after 10 to 90 mins by LC-MS/MS method; format: ADME, cell-based, Canis lupus familiaris, Hepatocyte
[8] = Protein binding in dog plasma at 10 uM after 6 hrs by LC-MS/MS method; format: ADME, cell-free, Canis lupus familiaris; settings: read-out: PPB (converted)
[9] = Clearance in Han Wistar rat at 1 mg/kg, iv and 3 mg/kg, po; format: ADME, organism-based; settings: in vivo
Method in brief: (§1)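 Han Wistar rat PK with 1 mg/kg iv and 3 mg/kg po doses, both in pH3 buffer. Clearance is given in ml/min/kg, Vss in L/kg and t1/2 in h.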

[10] = Half life in Han Wistar rat at 1 mg/kg, iv and 3 mg/kg, po; format: ADME, organism-based; settings: in vivo; method in brief: as §1
[11] = Clearance in Beagle dog at 1 mg/kg, iv and 2 mg/kg, po; format: ADME, organism-based, Canis lupus familiaris; settings: in vivo
[12] = Volume of distribution at steady state in Beagle dog at 1 mg/kg, iv and 2 mg/kg, po; format: ADME, organism-based, Canis lupus familiaris; settings: in vivo, read-out: Vdss
[13] = Oral bioavailability in Beagle dog at 2 mg/kg; format: ADME, organism-based, Canis lupus familiaris; settings: in vivo
Dipeptidyl peptidase 1 [14] = molecular target: Dipeptidyl peptidase 1 (Canis lupus familiaris, UniProt O97578); experiment: Inhibition of dog DPP1 using Gly-Arg-AMC as substrate preincubated for 30 mins followed by substrate addition by fluorometric assay
Method in brief: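 Recombinant dog DPP1 enzyme, run under the same conditions as the human isolated-enzyme assay in a piperazine-based buffer. Compound and enzyme pre-incubated 30 min at rt. Fluorescent dipeptide substrate Gly-Arg-AMC then added and fluorescence read. pIC50 obtained by curve fitting.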

[15] = Inhibition of rabbit DPP1 expressed in CHO cells using Gly-Arg-AMC as substrate preincubated for 30 mins followed by substrate addition by fluorometric assay; format: cell-based, Oryctolagus cuniculus
Cathepsin S = Cathepsin S (Homo sapiens, UniProt P25774); experiment: Inhibition of human recombinant cathepsin S
Procathepsin L = Procathepsin L (Homo sapiens, UniProt P07711); experiment: Inhibition of human recombinant cathepsin L
Cathepsin E = molecular target: T1, Cathepsin E (Homo sapiens, UniProt P14091); experiment: Inhibition of human recombinant cathepsin E
T1 sequence (P14091 whole entry): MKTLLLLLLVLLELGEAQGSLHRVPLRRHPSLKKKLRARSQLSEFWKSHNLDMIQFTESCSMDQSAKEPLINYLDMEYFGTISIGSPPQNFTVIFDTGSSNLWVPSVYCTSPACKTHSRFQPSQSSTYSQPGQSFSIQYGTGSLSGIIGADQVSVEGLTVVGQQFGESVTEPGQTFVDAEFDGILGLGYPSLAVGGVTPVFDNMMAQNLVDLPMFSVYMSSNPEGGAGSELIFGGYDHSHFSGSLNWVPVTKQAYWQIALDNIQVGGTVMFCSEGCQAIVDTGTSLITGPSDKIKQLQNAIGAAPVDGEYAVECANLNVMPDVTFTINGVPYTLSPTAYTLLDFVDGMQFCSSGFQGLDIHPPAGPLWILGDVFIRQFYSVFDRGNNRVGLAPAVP

Pro-cathepsin H = molecular target: T2, Pro-cathepsin H (Homo sapiens, UniProt P09668); experiment: Inhibition of human recombinant cathepsin H
T2 sequence (P09668 whole entry): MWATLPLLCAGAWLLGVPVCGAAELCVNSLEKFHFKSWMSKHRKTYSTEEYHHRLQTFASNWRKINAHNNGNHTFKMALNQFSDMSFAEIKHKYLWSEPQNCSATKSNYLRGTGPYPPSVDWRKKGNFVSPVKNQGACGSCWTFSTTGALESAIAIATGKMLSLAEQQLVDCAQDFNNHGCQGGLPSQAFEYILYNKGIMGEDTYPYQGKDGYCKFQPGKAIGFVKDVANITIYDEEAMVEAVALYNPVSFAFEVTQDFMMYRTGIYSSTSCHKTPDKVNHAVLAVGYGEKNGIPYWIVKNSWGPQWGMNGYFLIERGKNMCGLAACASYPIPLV

Rattus norvegicus [16] = experiment: In vivo inhibition of DPP1 in po dosed naive rat assessed as inactivation of neutrophil elastase in bone marrow cell lysates administered as bid for 8 days; format: functional, organism-based
Rattus norvegicus [17] = experiment: In vivo inhibition of DPP1 in po dosed naive rat assessed as inactivation of proteinase 3 in bone marrow cell lysates administered as bid for 8 days; format: functional, organism-based
[18] = Intrinsic clearance in human liver microsomes at 1 uM after 5 to 30 mins by LC-MS/MS method; format: ADME; settings: read-out: CLH
Method in brief: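 Human liver microsome stability, with intrinsic clearance given in µL/min/mg.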

[19] = Intrinsic clearance in human hepatocytes at 1 uM after 5 to 120 mins by LC-MS/MS method; format: ADME, cell-based, Hepatocyte
Method in brief: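 Intrinsic clearance in human hepatocytes, given in µL/min/10^6 cells.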

[20] = Intrinsic clearance in rat hepatocytes at 1 uM after 5 to 120 mins by LC-MS/MS method; format: ADME, cell-based, Hepatocyte
Method in brief: (§2)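 Hepatocyte intrinsic clearance for rat and dog, given in µL/min/10^6 cells.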

[21] = Intrinsic clearance in dog hepatocytes at 1 uM after 5 to 120 mins by LC-MS/MS method; format: ADME, cell-based, Canis lupus familiaris, Hepatocyte; method in brief: as §2
[22] = Apparent permeability across apical to basolateral side in human Caco2 cells at 10 uM after 2 hrs by LC-MS/MS method; format: ADME, cell-based; settings: Caco-2
Method in brief: (§3)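 Caco-2 bidirectional permeability run as P_app, given in cm/s x 10^-6.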

[23] = Apparent permeability across basolateral to apical side in human Caco2 cells at 10 uM after 2 hrs by LC-MS/MS method; format: ADME, cell-based; settings: Caco-2; method in brief: as §3
[24] = Clearance in Sprague-Dawley rat at 1 mg/kg, iv or 3 mg/kg, po; format: ADME, organism-based; settings: in vivo
[25] = Volume of distribution at steady state in Sprague-Dawley rat at 1 mg/kg, iv or 3 mg/kg, po; format: ADME, organism-based; settings: in vivo, read-out: Vdss
[26] = Half life in Sprague-Dawley rat at 1 mg/kg, iv or 3 mg/kg, po; format: ADME, organism-based; settings: in vivo
[27] = Oral bioavailability in Sprague-Dawley rat at 3 mg/kg; format: ADME, organism-based; settings: in vivo
Dipeptidyl peptidase 1 [28] = molecular target: Dipeptidyl peptidase 1 (Homo sapiens, UniProt P53634)
physchem = settings: phosphate buffered saline, pH 7.4

Chain of Dipeptidyl peptidase 1 (Canis lupus familiaris, UniProt O97578) (O97578 1-109 limits assumed): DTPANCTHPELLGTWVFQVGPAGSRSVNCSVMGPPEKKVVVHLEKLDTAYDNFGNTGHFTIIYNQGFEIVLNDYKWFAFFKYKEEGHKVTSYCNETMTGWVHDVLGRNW
Chain of Dipeptidyl peptidase 1 (Canis lupus familiaris, UniProt O97578) (O97578 200-366 limits assumed): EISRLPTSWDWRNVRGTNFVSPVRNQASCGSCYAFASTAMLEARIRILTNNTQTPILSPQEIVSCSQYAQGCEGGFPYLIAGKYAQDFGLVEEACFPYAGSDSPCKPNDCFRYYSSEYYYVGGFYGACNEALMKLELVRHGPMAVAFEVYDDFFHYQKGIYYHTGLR
Chain of Dipeptidyl peptidase 1 (Canis lupus familiaris, UniProt O97578) (O97578 367-435 limits assumed): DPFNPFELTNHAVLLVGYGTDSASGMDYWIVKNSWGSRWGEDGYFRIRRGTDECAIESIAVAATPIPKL
Chain of Cathepsin S (P25774 whole entry): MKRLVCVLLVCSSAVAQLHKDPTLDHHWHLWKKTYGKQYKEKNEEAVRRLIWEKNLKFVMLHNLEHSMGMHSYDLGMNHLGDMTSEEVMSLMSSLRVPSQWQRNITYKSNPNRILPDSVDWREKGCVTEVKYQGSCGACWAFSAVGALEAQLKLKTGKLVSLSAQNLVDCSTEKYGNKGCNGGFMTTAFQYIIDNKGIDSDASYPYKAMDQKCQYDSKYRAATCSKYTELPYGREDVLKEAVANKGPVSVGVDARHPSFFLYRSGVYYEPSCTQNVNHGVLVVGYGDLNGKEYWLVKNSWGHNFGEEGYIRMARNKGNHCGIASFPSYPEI
Chain of Procathepsin L (P07711 whole entry): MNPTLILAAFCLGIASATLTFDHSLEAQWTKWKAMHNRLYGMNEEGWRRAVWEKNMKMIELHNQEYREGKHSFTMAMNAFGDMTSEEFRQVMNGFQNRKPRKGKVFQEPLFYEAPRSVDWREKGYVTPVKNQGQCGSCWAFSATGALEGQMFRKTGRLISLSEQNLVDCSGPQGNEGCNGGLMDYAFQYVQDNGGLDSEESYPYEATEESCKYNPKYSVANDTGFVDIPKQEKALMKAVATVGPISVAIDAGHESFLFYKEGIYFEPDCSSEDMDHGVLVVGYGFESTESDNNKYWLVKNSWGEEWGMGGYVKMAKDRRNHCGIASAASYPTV
Chain of Dipeptidyl peptidase 1 (Homo sapiens, UniProt P53634) (P53634 25-134 limits assumed): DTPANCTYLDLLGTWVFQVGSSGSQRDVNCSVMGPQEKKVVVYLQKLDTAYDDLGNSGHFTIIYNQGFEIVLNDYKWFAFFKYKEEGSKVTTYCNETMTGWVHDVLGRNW
Chain of Dipeptidyl peptidase 1 (Homo sapiens, UniProt P53634) (P53634 231-394 limits assumed): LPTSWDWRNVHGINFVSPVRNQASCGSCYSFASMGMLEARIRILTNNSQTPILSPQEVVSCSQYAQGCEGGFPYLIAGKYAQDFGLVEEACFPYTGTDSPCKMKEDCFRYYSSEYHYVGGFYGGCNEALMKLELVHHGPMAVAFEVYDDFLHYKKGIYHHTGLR
Chain of Dipeptidyl peptidase 1 (Homo sapiens, UniProt P53634) (P53634 395-463 limits assumed): as the sequence (O97578 367-435 limits assumed) above, with S37T, R38G, D42N counted along it

`Cn1c(=O)oc2ccc(-c3ccc(C[C@@H](C#N)NC(=O)[C@@H]4CNCCCO4)cc3)cc21` [BRENSOCATIB] showed a fraction unbound at 6 h, 10 µM [1] of 0.13, a CLH [2] of under 3.5 µL/min/10^6 cells and a fraction unbound at 6 h, 10 µM [3] of 0.06. The Papp A→B at 1 h, 10 µM [4] was 9.2 ×10⁻⁶ cm/s, the Papp B→A at 1 h, 10 µM [5] was 58 ×10⁻⁶ cm/s and the intrinsic clearance (CLint) [6] was under 3.5 µL/min/10^6 cells. The CLH [7] was under 3.5 µL/min/10^6 cells, the fraction unbound at 6 h, 10 µM [8] was 0.3 and the clearance [9] was 7 mL/min/kg. The half-life [10] was 5 h, the clearance [11] was 8 mL/min/kg and the Vd [12] was 11 L/kg. The bioavailability [13] was 92%, the IC50 (Dipeptidyl peptidase 1 [14]) was 0.0158 µM and the pIC50 [15] was 7.8. For the same compound, the IC50 (Cathepsin S) was over 20 µM, the IC50 (Procathepsin L) was over 20 µM and the IC50 (Cathepsin E) was over 20 µM. The IC50 (Pro-cathepsin H) was over 20 µM, the inhibition (Rattus norvegicus [16]) was “Dose-dependent effect” and the inhibition (Rattus norvegicus [17]) was “Dose-dependent effect”. For the same compound, the microsomal CLint at 1 µM [18] was under 3 µL/min/mg, the CLH [19] was under 1 µL/min/1e6 cells and the CLH [20] was 1.9 µL/min/1e6 cells. The CLH [21] was under 1 µL/min/1e6 cells, the Papp A→B at 2 h, 10 µM [22] was 4 ×10⁻⁶ cm/s and the Papp B→A at 2 h, 10 µM [23] was 27 ×10⁻⁶ cm/s. For the same compound, the clearance [24] was 1 mL/min/kg, the Vd [25] was 1 L/kg and the half-life [26] was 7 h. It also gave a bioavailability [27] of 30%, a T1/2 (Dipeptidyl peptidase 1 [28]) of 3 min and a solubility kinetic at 2 h (physchem) of 180 µM (≈ 75.7 µg/mL).
